Test results published in ChEMBL document CHEMBL1146111, “Factor VIIa inhibitors: chemical optimization, preclinical pharmacokinetics, pharmacodynamics, and efficacy in an arterial baboon thrombosis model” (Bioorg Med Chem Lett, 2006).
Values belong to the compound of their own block, whether it stands above or below them.

Legend:
[1] = target: T1, Coagulation factor VII/tissue factor (Homo sapiens) (UniProt P08709+P13726); assay: Selectivity for fVIIa/TF complex over fXa; format: protein-complex assay
Procedure, shortened: (§1)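 Ki ratios; fXa and thrombin assays pH 7.4, fVIIa assay with 7 nM fVIIa, 11 nM relipidated tissue factor, 5 mM CaCl2 and substrate CH3SO2-D-CHA-But-Arg-pNA.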

[2] = target: T1, Coagulation factor VII/tissue factor (Homo sapiens); assay: Selectivity for fVIIa/TF complex over fIIa; format: protein-complex assay; procedure, shortened: as §1
[3] = target: T1, Coagulation factor VII/tissue factor (Homo sapiens); assay: Anticoagulant potency in human plasma as measured by prothrombin time; format: functional, cell-free
Procedure, shortened: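 Clotting assay in human plasma on a coagulation analyzer run per manufacturer's instructions; concentration doubling prothrombin time reported.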

Coagulation factor VII = target: T2, Coagulation factor VII (Homo sapiens, UniProt P08709); assay: Binding affinity to F7a/TF complex; format: protein-complex assay
T2 sequence (P08709 whole entry): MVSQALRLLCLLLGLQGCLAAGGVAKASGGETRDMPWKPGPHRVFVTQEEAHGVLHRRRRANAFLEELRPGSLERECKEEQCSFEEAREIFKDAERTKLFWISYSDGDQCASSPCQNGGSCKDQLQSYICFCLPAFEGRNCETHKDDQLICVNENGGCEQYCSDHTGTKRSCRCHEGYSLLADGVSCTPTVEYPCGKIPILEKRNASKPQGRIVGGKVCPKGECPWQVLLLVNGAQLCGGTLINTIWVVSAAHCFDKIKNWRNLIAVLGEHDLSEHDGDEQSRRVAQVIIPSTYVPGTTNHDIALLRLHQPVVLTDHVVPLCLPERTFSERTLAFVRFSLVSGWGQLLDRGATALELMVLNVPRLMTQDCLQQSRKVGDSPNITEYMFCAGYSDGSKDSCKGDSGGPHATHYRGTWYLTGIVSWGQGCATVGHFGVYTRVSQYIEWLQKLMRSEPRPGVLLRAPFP

Baboon [4] = assay: Effect on reduction of platelet deposition in iv dosed baboon after 60 mins; format: functional, organism-based; conditions: Papio, 1 h
Procedure, shortened: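 Sigmoid Emax model fitted to dose (mg/kg) versus percent inhibition of platelet deposition relative to control at 60 min post IV bolus in the baboon A-V shunt model; ED50 is the dose producing 50% of maximum effect.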

[5] = target: T1, Coagulation factor VII/tissue factor (Homo sapiens); assay: Anticoagulant potency in baboon as measured by prothrombin time at 0.03 mg/kg, iv 1 hr post dose; format: functional, organism-based; set-up: dose 0.03 mg/kg; conditions: Papio, target entry is the homologue from another species
Procedure, shortened: (§2)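 Conscious non-anticoagulated baboons with chronic femoral arterio-venous shunt; single IV bolus, thrombogenic device inserted 5 min post dose. Device: 2 cm ePTFE graft (4 mm id) filled with relipidated tissue factor, flow 100 mL/min (shear 265/s), 60 min. Platelets: 111-In-labeled autologous, gamma camera every 5 min; fibrin: 125-I fibrinogen, graft counted after 30 days decay; PT monitored throughout; reduction vs saline control.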

[6] = target: T1, Coagulation factor VII/tissue factor (Homo sapiens); assay: Anticoagulant potency in baboon as measured by prothrombin time at 0.1 mg/kg, iv 1 hr post dose; format: functional, organism-based; set-up: dose 0.1 mg/kg; conditions: Papio, target entry is the homologue from another species; procedure, shortened: as §2
[7] = target: T1, Coagulation factor VII/tissue factor (Homo sapiens); assay: Anticoagulant potency in baboon as measured by prothrombin time at 0.5 mg/kg, iv 1 hr post dose; format: functional, organism-based; set-up: dose 0.5 mg/kg; conditions: Papio, target entry is the homologue from another species; procedure, shortened: as §2
CYP1A2 = target: T3, CYP1A2 (Homo sapiens, UniProt P05177); assay: Inhibition of CYP1A2 at 10 uM; format: ADME
T3 sequence (P05177 whole entry): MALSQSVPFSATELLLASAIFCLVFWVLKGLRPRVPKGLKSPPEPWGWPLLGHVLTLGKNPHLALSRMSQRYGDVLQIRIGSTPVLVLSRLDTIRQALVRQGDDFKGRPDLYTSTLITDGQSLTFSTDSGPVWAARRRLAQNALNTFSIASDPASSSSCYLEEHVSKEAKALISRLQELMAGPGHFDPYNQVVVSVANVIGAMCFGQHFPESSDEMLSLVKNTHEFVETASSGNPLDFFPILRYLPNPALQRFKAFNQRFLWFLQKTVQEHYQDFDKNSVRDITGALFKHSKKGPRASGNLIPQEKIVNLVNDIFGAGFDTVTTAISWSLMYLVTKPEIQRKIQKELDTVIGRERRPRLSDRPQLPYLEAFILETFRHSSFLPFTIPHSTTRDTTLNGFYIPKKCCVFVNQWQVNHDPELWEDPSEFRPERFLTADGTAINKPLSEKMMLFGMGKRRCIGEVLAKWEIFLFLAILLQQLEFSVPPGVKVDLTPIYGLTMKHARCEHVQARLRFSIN
Procedure, shortened: (§3)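 Five cytochrome P450 isozymes tested at 10 µM; percent inhibition.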

CYP2C9 = CYP2C9 (Homo sapiens, UniProt P11712); assay: Inhibition of CYP2C9 at 10 uM; format: ADME; procedure, shortened: as §3
Sequence of CYP2C9 (P11712 whole entry): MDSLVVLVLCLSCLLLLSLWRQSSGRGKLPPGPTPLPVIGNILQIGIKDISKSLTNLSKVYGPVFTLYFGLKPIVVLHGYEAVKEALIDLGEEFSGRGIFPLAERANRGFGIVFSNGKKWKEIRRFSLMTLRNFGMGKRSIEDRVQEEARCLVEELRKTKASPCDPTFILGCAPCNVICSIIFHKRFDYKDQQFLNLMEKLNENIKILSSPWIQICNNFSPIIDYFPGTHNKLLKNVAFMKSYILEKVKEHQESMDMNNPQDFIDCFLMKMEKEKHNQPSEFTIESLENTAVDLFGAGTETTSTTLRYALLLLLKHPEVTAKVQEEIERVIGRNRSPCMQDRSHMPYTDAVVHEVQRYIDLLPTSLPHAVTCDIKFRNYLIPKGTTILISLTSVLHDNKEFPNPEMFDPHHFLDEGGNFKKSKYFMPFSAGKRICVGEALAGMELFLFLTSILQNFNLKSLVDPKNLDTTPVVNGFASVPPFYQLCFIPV

CYP2C19 = CYP2C19 (Homo sapiens, UniProt P33261); assay: Inhibition of CYP2C19 at 10 uM; format: ADME; procedure, shortened: as §3
Sequence of CYP2C19 (P33261 whole entry): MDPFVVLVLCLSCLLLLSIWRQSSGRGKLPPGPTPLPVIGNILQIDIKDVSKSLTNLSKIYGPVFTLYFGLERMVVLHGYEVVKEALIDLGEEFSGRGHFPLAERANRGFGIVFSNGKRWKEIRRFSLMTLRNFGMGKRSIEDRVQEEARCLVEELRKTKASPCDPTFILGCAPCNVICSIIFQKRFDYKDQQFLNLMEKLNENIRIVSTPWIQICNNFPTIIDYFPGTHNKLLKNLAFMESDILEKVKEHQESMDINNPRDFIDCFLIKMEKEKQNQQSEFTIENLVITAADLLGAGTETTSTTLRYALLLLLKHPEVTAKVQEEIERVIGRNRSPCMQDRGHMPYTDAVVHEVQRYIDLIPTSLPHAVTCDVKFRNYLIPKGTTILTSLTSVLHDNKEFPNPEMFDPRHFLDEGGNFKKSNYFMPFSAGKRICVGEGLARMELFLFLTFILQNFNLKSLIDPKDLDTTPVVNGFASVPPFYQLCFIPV

CYP2D6 = CYP2D6 (Homo sapiens, UniProt P10635); assay: Inhibition of CYP2D6 at 10 uM; format: ADME; procedure, shortened: as §3
Sequence of CYP2D6 (P10635 whole entry): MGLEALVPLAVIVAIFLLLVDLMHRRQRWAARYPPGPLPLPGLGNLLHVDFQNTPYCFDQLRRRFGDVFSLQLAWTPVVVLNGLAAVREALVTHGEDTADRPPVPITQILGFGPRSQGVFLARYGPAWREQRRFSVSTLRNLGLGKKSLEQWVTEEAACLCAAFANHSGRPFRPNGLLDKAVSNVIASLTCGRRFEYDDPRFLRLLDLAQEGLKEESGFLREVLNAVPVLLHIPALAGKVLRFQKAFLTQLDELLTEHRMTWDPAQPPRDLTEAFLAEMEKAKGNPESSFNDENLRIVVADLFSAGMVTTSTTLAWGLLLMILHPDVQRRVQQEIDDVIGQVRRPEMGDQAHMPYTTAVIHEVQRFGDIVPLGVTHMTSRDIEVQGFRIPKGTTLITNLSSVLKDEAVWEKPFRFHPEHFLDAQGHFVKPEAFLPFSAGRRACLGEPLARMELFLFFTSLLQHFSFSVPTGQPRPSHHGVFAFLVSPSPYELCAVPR

CYP3A4 = CYP3A4 (Homo sapiens, UniProt P08684); assay: Inhibition of CYP3A4 at 10 uM; format: ADME; procedure, shortened: as §3
Sequence of CYP3A4 (P08684 whole entry): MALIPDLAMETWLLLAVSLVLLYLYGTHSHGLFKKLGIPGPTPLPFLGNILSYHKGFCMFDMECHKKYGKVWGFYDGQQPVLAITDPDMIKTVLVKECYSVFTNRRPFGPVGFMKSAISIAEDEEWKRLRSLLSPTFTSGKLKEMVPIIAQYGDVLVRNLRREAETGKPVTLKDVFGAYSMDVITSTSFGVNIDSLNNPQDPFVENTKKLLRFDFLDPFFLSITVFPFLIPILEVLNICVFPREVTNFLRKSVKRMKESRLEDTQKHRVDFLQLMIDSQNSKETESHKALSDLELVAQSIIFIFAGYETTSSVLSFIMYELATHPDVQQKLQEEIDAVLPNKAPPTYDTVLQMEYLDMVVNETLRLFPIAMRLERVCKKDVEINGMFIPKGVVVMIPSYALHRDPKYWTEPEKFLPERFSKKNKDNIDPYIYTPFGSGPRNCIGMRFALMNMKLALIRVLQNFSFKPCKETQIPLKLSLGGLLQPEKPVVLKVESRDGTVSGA

[8] = Plasma clearance in iv dosed C57BL/6 mice; format: ADME, organism-based; conditions: C57BL/6, mouse
Procedure, shortened: (§4)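 Single IV dose to female C57BL/6 mice or male Sprague–Dawley rats, NZW rabbits, Beagle dogs, or baboons; plasma concentrations measured by LC/MS/MS.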

Mus musculus = assay: Volume of distribution in iv dosed C57BL/6 mice; format: ADME, organism-based; conditions: in vivo; procedure, shortened: as §4
[9] = Mean residence time in iv dosed C57BL/6 mice; format: ADME, organism-based; conditions: C57BL/6, mouse, in vivo; procedure, shortened: as §4
[10] = Plasma clearance in iv dosed Sprague-Dawley rat; format: ADME, organism-based; procedure, shortened: as §4
Rattus norvegicus = assay: Volume of distribution in iv dosed Sprague-Dawley rat; format: ADME, organism-based; conditions: in vivo; procedure, shortened: as §4
[11] = Mean residence time in iv dosed Sprague-Dawley rat; format: ADME, organism-based; conditions: in vivo; procedure, shortened: as §4
[12] = Plasma clearance in iv dosed New Zealand White rabbit; format: ADME, organism-based, Oryctolagus cuniculus; procedure, shortened: as §4
Baboon [13] = assay: Inhibition of fibrin deposition in baboon at 0.03 mg/kg, iv 1 hr post dose relative to control; format: functional; conditions: Papio, in Papio anubis; procedure, shortened: as §2
Baboon [14] = assay: Inhibition of fibrin deposition in baboon at 0.1 mg/kg, iv 1 hr post dose relative to control; format: functional; conditions: Papio, in Papio anubis; procedure, shortened: as §2
Oryctolagus cuniculus = assay: Volume of distribution in iv dosed New Zealand White rabbit; format: ADME, organism-based; conditions: in vivo; procedure, shortened: as §4
[15] = Mean residence time in iv dosed New Zealand White rabbit; format: ADME, organism-based, Oryctolagus cuniculus; conditions: in vivo; procedure, shortened: as §4
[16] = Plasma clearance in iv dosed Beagle dog; format: ADME, organism-based, Canis lupus familiaris; procedure, shortened: as §4
Canis familiaris = assay: Volume of distribution in iv dosed Beagle dog; format: ADME, organism-based, Canis lupus familiaris; conditions: in vivo; procedure, shortened: as §4
[17] = Mean residence time in iv dosed Beagle dog; format: ADME, organism-based, Canis lupus familiaris; conditions: in vivo; procedure, shortened: as §4
[18] = Plasma clearance in iv dosed baboon; format: ADME, organism-based, Papio; procedure, shortened: as §4
Baboon [19] = assay: Volume of distribution in iv dosed baboon; format: ADME, organism-based, Papio; conditions: in vivo; procedure, shortened: as §4
[20] = Mean residence time in iv dosed baboon; format: ADME, organism-based, Papio; conditions: in vivo; procedure, shortened: as §4
Baboon [21] = assay: Inhibition of platelet deposition in baboon at 0.03 mg/kg, iv 1 hr post dose relative to control; format: functional; conditions: Papio, in Papio anubis; procedure, shortened: as §2
Baboon [22] = assay: Inhibition of platelet deposition in baboon at 0.1 mg/kg, iv 1 hr post dose relative to control; format: functional; conditions: Papio, in Papio anubis; procedure, shortened: as §2
Baboon [23] = assay: Inhibition of platelet deposition in baboon at 0.5 mg/kg, iv 1 hr post dose relative to control; format: functional; conditions: Papio, in Papio anubis; procedure, shortened: as §2
Baboon [24] = assay: Inhibition of fibrin deposition in baboon at 0.5 mg/kg, iv 1 hr post dose relative to control; format: functional; conditions: Papio, in Papio anubis; procedure, shortened: as §2
[25] = target: T1, Coagulation factor VII/tissue factor (Homo sapiens); assay: Ratio of prothrombin time in baboon over prothrombin time in human
[26] = target: T1, Coagulation factor VII/tissue factor (Homo sapiens); assay: Anticoagulant potency in human plasma as measured by activated partial thromboplastin time

SMILES: N=C(N)c1ccc2[nH]c(-c3cc(C(CC(=O)O)C(=O)O)cc(-c4cc(F)ccc4O)c3O)nc2c1 (configuration not stated)
Ratio Ki [1]: 1800
Ratio Ki [2]: 55500
2PT [3]: 10.2 µM

SMILES: N=C(N)c1ccc2[nH]c(-c3cc(C(CC(=O)O)C(=O)O)cc(-c4cc(CN)ccc4O)c3O)nc2c1 (configuration not stated)
Ki (Coagulation factor VII): 0.035 µM
Ratio Ki [1]: 510
Ratio Ki [2]: 4200
2PT [3]: 2.9 µM

SMILES: N=C(N)c1ccc2[nH]c(-c3cc(C(CC(=O)O)C(=O)O)cc(-c4cc(NC(N)=O)ccc4O)c3O)nc2c1 (configuration not stated)
Ki (Coagulation factor VII): 0.044 µM
Ratio Ki [1]: 270
Ratio Ki [2]: 3400
2PT [3]: 4.9 µM

SMILES: N=C(N)c1ccc2[nH]c(-c3cc(C(CC(=O)O)C(=O)O)cc(-c4cc(C(N)=O)ccc4O)c3O)nc2c1 (configuration not stated)
Ki (Coagulation factor VII): 0.014 µM
Ratio Ki [1]: 1100
Ratio Ki [2]: 10700
2PT [3]: 3.6 µM

SMILES: N=C(N)c1ccc2[nH]c(-c3cc(C(CC(=O)O)C(=O)O)cc(-c4cc(C(=O)O)ccc4O)c3O)nc2c1 (configuration not stated)
Ki (Coagulation factor VII): 0.043 µM
Ratio Ki [1]: 300
Ratio Ki [2]: 3500
2PT [3]: 8.2 µM

SMILES: N=C(N)c1ccc2[nH]c(-c3cc(C(CC(=O)O)C(=O)O)cc(-c4cc(CNC(N)=O)ccc4O)c3O)nc2c1 (configuration not stated)
EC50 (Baboon [4]): 0.17 µM
ED50 (Baboon [4]; in Papio anubis, iv): 0.06 mg/kg
Emax (Baboon [4]; in Papio anubis, iv): 99%
PT [5]: 11.3 s
PT [6]: 11.3 s
PT [7]: 11.6 s
Ratio Ki [1]: 3600
Ratio Ki [2]: > 100000
inhibition at 10 µM (CYP1A2): < 40%
inhibition at 10 µM (CYP2C9): < 40%
inhibition at 10 µM (CYP2C19): < 40%
inhibition at 10 µM (CYP2D6): < 40%
inhibition at 10 µM (CYP3A4): < 40%
clearance [8]: 0.103 mL/min
Vdss (Mus musculus): 2.43 mL
MRT [9]: 0.392 h
clearance [10]: 0.81 mL/min
Vdss (Rattus norvegicus): 55.2 mL
MRT [11]: 1.15 h
clearance [12]: 6.1 mL/min
inhibition in vivo at 0.03 mg/kg (Baboon [13]): 20%
inhibition in vivo at 0.1 mg/kg (Baboon [14]): 64%
Vdss (Oryctolagus cuniculus): 1080 mL
MRT [15]: 3.03 h
clearance [16]: 30.5 mL/min
Vdss (Canis familiaris): 6750 mL
MRT [17]: 3.73 h
clearance [18]: 26.5 mL/min
Vdss (Baboon [19]): 5854 mL
MRT [20]: 3.87 h
inhibition in vivo at 0.03 mg/kg (Baboon [21]): 14%
inhibition in vivo at 0.1 mg/kg (Baboon [22]): 61%
inhibition in vivo at 0.5 mg/kg (Baboon [23]): 87%
inhibition in vivo at 0.5 mg/kg (Baboon [24]): 86%
Ratio [25]: 1.05
2aPTT [26]: 0.8 µM

The remaining lines, values ahead:

Ratio Ki [1]: 280
Ratio Ki [2]: 12500
2PT [3]: 6.4 µM
SMILES: N=C(N)c1ccc2[nH]c(-c3cc(C(CC(=O)O)C(=O)O)cc(-c4cc(CC(N)=O)ccc4O)c3O)nc2c1 (configuration not stated)

Ki (Coagulation factor VII): 0.012 µM
SMILES: N=C(N)c1ccc2nc(-c3cc(C(CC(=O)O)C(=O)O)cc(-c4cc(CC(N)=O)ccc4O)c3O)[nH]c2c1 (configuration not stated)

Ki (Coagulation factor VII): 0.012 µM
SMILES: N=C(N)c1ccc2nc(-c3cc(C(CC(=O)O)C(=O)O)cc(-c4cc(CC(=O)O)ccc4O)c3O)[nH]c2c1 (configuration not stated)

Ki (Coagulation factor VII): 0.013 µM
Ratio Ki [1]: 350
Ratio Ki [2]: 11500
2PT [3]: 5.4 µM
SMILES: N=C(N)c1ccc2[nH]c(-c3cc(C(CC(=O)O)C(=O)O)cc(-c4cc(CCC(=O)O)ccc4O)c3O)nc2c1 (configuration not stated)

Ratio Ki [1]: 125
Ratio Ki [2]: 12500
2PT [3]: 6.2 µM
SMILES: N=C(N)c1ccc2[nH]c(-c3cc(C(CC(=O)O)C(=O)O)cc(-c4cc(CC(=O)O)ccc4O)c3O)nc2c1 (configuration not stated)
